Biological target: P450-SS9 (cytochrome P450 from Photobacterium profundum strain SS9) (Photobacterium profundum, UniProt Q6LGK6)
Experiment: absorbance
Type: binding
How it was run: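 Enzyme at 0.8-1.8 μM was titrated with fatty acids or derivatives, added from 30-140 mM acetone stocks, at 25 °C with stirring in 0.1 M Na-Hepes pH 7.4 with 0.5 mM EDTA. Absorbance spectra were PCA/SVD-resolved into high-spin, low-spin and P420 standards. Kd came from a tight-binding (square-root) equation fit.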

| Kd | Structure (SMILES) |
| --- | --- |
| 0.97 ± 0.42 µM | CCCCCCCCCCCCCC(=O)O [myristic acid] |
| 49.5 ± 30 µM | CCCCCCCC/C=C\CCCCCCCC(=O)NCC(=O)O [oleoyl glycine] |
| 24.3 ± 8.2 µM | CCCCCCCCCCCCCCCC(=O)O [palmitic acid] |

| Structure (SMILES) | Kd |
| --- | --- |
| CCCCC/C=C\C/C=C\C/C=C\C/C=C\CCCC(=O)O [arachidonic acid] | 19.2 ± 4.2 µM |
| CCCCC/C=C\C/C=C\C/C=C\C/C=C\CCCC(=O)NCC(=O)O [arachidonoyl glycine] | 16.7 ± 0.1 µM |

Source: PMC3027307 (Biochemistry, 2010)
